Consider 14 compounds from PubChem BioAssay.

As usually defined, the inhibition is the drop in the measured response relative to a control, in per cent.

Calls of active or inactive are those of the source.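 How the source made its calls, unless noted: active means fluorescence slope higher than the sample average by over 3 SD (cut at about -0.22 in these data, passing the limit was not always enough); inactive means the rest.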

A short description of experiment [1]: inhibitors of TNFa-induced NFkB p65 translocation, primary screen, imaging, HUVEC, MLSMR starter and 10KST1 sets (AID 438;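 active means inhibition above 20% together with a positive visual image hit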;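 further: compound added about 3h40 before a 20 min TNFalpha stimulation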;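 on inhibition: signal is the nuclear over cytoplasmic p65 intensity ratio per well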). As to conditions: HUVEC TNFa-induced p65 nuclear translocation; cell count: measured here: nuclei count (cytotoxicity indicator), at 2.08 µM; inhibition: at 2 µM, stronger effect = higher value, 0% TNFa-plus-vehicle, 100% no-TNFa wells.
Experiment [2] can be described thus: inhibitors of mutant huntingtin aggregation, primary screen, imaging, exon1htt(103Q)mCFP cells, high-content imaging (AID 483;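 active means visual image review flags a hit and inhibition of aggregation exceeds 20%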;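 further: compound exposure lasted 3 days before fixation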;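 on nuclei count: percent of the per-plate median nuclei count of sample wells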). Conditions: exon1htt(103Q)mCFP cell line, aggregate imaging, at 2 µM; inhibition of aggregation: stronger effect = higher value; nuclei count: measured here: cell count, toxicity.
The nature of experiment [3]: inhibitors of E-selectin induction by TNFa, primary screen, imaging, HUVEC, immunofluorescence, MLSMR starter and 10KST1 sets (AID 487;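 active means visually confirmed hit in the image check and inhibition above 20%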;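 on inhibition: signal is fraction of cell area covered by stained E-selectin grains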;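 on nuclei count: 100% = median nuclei count of all wells on the same plate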). As to conditions: HUVEC TNFalpha-induced E-selectin immunofluorescence imaging, at 2 µM; inhibition: stronger effect = higher value; nuclei count: measured here: cell number, toxicity.
Experiment [4] deals with Voltage-gated potassium channel subunit beta-2 (Rattus norvegicus) (UniProt P62483). In words: KvBeta enzyme negative modulators, primary screen, biochemical, NADPH fluorescence (AID 622).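 Further: slope of raw intensity against log time taken from 70 to 1610 s.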 Conditions: recombinant KvBeta, 4-cyanobenzaldehyde reduction, at 10 µM, stronger effect = higher value.
For experiment [5] the target is unchanged. Briefly: KvBeta positive modulators, primary screen, biochemical, NADPH fluorescence (AID 623;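 active means NADPH fluorescence slope more negative than the mean of all samples by about 3 SD, 99.7% confidence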;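 further: fluorescence intensity change per second fitted from 20 to 320 s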). As to conditions: Recombinant KvBeta, NADPH fluorescence decrease slope, 10 min; at 10 µM; stronger effect = lower value.
For experiment [6], the target named is Muscarinic acetylcholine receptor M4 (Homo sapiens) (UniProt P08173). Briefly: compounds altering M4/GIRK thallium flux, either direction, primary screen, M4 allosteric agonist project, cell-based, HEK293 M4/GIRK, BTC-AM (AID 625;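 active means fluorescence slope after compound addition differing from the mean of all tested samples at 99.7% confidence, mostly higher but some lower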;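 further: thallium influx through GIRK channels coupled to M4 in HEK293 cells with BTC-AM dye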). As to conditions: at 10 µM, actives lie on both sides. Summed up: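 assay system = HEK293 cells with M4 receptor and GIRK channels | medium = pH 7.3 thallium assay buffer | doses = 10 µM final, single point | timing = cells overnight at 37 °C, BTC-AM loading 1 h, reads 2 min total | signal = BTC-AM fluorescence, 1 Hz kinetic reads | read-out = post-addition slope, 15–24 s, of baseline-normalized fluorescence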

A short description of experiment [7]: inhibitors of Sendai virus-induced IRF3 signaling, primary screen, TLR/RLR signaling modifier project, cell-based, Sendai virus stimulus, luciferase, 10K MLSCN set (AID 602276;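 active means inhibition at or above 50% at 10 µM; inactive means inhibition below 50%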;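 further: firefly luciferase from ISG56 promoter only with Renilla not read in this screen; 0% = Sendai virus plus DMSO and 100% = medium plus DMSO without virus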). As to conditions: HEK293 RL24 IRF3 luciferase reporter, at 10 µM, stronger effect = higher value.
Experiment [8] can be described thus: inhibitors of poly I:C-induced TLR3 signaling, primary screen, cell-based, poly I:C stimulus, luciferase, 10K MLSCN set (AID 602277;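 active means inhibition of the reporter signal at or above 50%; inactive means inhibition below 50%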). As to conditions: HEK293-TLR3 RL24 IRF3 luciferase reporter, at 10 µM, stronger effect = higher value. A general note: Reporter assays use an easily measured gene product as a stand-in for the process of interest.

Sequence of Voltage-gated potassium channel subunit beta-2 (Rattus norvegicus) (P62483 whole entry, looked up): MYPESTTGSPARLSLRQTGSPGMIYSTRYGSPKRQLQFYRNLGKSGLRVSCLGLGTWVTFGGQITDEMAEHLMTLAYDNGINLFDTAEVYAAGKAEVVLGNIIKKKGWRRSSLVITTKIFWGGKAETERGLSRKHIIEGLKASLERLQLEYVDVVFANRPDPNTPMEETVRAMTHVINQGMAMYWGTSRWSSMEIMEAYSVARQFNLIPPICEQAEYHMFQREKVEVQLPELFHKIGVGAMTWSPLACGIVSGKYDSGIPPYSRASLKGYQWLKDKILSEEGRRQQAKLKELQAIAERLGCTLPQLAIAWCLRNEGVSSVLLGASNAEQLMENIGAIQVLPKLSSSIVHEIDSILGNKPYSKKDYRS
Sequence of Muscarinic acetylcholine receptor M4 (Homo sapiens) (P08173 whole entry, looked up): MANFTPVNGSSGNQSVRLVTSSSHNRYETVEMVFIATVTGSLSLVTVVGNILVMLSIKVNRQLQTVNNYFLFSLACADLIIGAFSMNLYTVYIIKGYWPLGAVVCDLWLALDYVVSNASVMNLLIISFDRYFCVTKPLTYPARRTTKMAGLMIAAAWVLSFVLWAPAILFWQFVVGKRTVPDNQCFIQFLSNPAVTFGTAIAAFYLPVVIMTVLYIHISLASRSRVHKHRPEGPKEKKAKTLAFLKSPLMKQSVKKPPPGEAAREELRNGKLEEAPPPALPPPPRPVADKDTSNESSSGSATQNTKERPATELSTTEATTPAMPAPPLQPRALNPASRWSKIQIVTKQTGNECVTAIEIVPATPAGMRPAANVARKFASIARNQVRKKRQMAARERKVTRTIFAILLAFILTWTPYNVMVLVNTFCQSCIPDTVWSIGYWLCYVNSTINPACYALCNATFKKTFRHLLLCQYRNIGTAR

On to `O=C(CCCN1C(=O)c2ccccc2C1=O)Oc1ccc(F)cc1`, for which the cell count in experiment [1] was 735. In addition, the inhibition in experiment [1] is -11.6% (inactive); in experiment [3] it was 17.3% (inactive); in experiment [7] it was 12.5% (inactive); in experiment [8], 18.6% (inactive). Besides, the inhibition of aggregation in experiment [2] was -0.5% (inactive). Besides, the nuclei count was 106% in experiment [2] and 96.8% in experiment [3]. For the same compound, the fluorescence slope in experiment [4] is -0.512 (inactive); in experiment [6], 0.00485 (inactive). In experiment [5], the NADPH fluorescence slope is 1.4e-05 (inactive).
With `CCOC(=O)CSc1nnc(-c2ccc(S(=O)(=O)N3CCOCC3)cc2)n1-c1ccccc1`, the cell count in experiment [1] came to 193. Besides, the inhibition in experiment [1] was -21.3% (inactive); in experiment [3], -19.3% (inactive); in experiment [7] it was 10.2% (inactive); in experiment [8], 17.7% (inactive). Moreover, the inhibition of aggregation in experiment [2] is -7.9% (inactive). Further, the nuclei count in experiment [2] stood at 88.6%; in experiment [3], 94.3%. Besides, the fluorescence slope in experiment [4] was -0.486 (inactive); in experiment [6] it was 0.00502 (inactive). Besides, the NADPH fluorescence slope in experiment [5] was -3.1e-05 (inactive).
Regarding `CCn1cc(C(=O)OCC(=O)OC2CC(C)CCC2C(C)C)c(=O)c2ccc(C)nc21` (centres undefined), the cell count in experiment [1] amounted to 519. In addition, the inhibition in experiment [1] is -21.2% (inactive); in experiment [3], 26.8% (inactive); in experiment [7], 18.5% (inactive); in experiment [8], 5.31% (inactive). Besides, in experiment [2], the inhibition of aggregation was 2.5% (inactive). The nuclei count in experiment [2] was 92.5%; in experiment [3] it was 104%. Also, the fluorescence slope was -0.416 (inactive) in experiment [4] and 0.00567 (inactive) in experiment [6]. Moreover, the NADPH fluorescence slope in experiment [5] is -0.000351 (inactive).
For the compound `O=S(=O)(c1ccc(OCC(O)CN2CCC(Cc3ccccc3)CC2)cc1)N1CCOCC1` (centres undefined), the cell count in experiment [1] turned out to be 730. Moreover, the inhibition in experiment [1] is 4.8% (inactive); in experiment [3] it was -22.7% (inactive); in experiment [7], -3.87% (inactive); in experiment [8], 3.35% (inactive). Also, the inhibition of aggregation in experiment [2] was -9.9% (inactive). Besides, the nuclei count was 120% in experiment [2] and 116% in experiment [3]. Also, the fluorescence slope in experiment [4] was -0.46 (inactive); in experiment [6], 0.00575 (inactive). Also, the NADPH fluorescence slope in experiment [5] is -4e-06 (inactive).
As for `CC(=O)c1ccc(Oc2cc(C)nc(-n3nc(C)cc3C)n2)cc1`, the cell count in experiment [1] is 468. The inhibition was -15.6% (inactive) in experiment [1], -17.9% (inactive) in experiment [3], -4.86% (inactive) in experiment [7] and 78.2% (active) in experiment [8]. Moreover, the inhibition of aggregation in experiment [2] was -50.7% (inactive). Also, the nuclei count in experiment [2] amounted to 1.1%; in experiment [3], 102%. Besides, the fluorescence slope was -0.547 (inactive) in experiment [4] and 0.00511 (inactive) in experiment [6]. The NADPH fluorescence slope in experiment [5] is 1.9e-05 (inactive).
Regarding `Cc1c(NC(=O)C(C)OC(=O)C(NC(=O)c2ccco2)C(C)C)c(=O)n(-c2ccccc2)n1C` (centres undefined), the cell count in experiment [1] is 419. Moreover, the inhibition in experiment [1] was -8% (inactive); in experiment [3], -25.3% (inactive); in experiment [7], 10.2% (inactive); in experiment [8], 14.1% (inactive). Further, the inhibition of aggregation in experiment [2] is -12.5% (inactive). The nuclei count in experiment [2] was found to be 105%; in experiment [3], 106%. The fluorescence slope in experiment [4] is -0.276 (inactive); in experiment [6] it was 0.00712 (inactive). In addition, in experiment [5], the NADPH fluorescence slope is -5.3e-05 (inactive).
Take `COc1ccc(OC)c(N2Cc3cc(C)c(C)cc3C2)c1`: in experiment [1], the cell count is 561. Moreover, the inhibition was -3.1% (inactive) in experiment [1], -8.6% (inactive) in experiment [3], -3.86% (inactive) in experiment [7] and -7.05% (inactive) in experiment [8]. The inhibition of aggregation in experiment [2] was 0.2% (inactive). The nuclei count in experiment [2] is 79.6%; in experiment [3], 86.7%. The figures for the fluorescence slope in experiment [4] and in experiment [6] were -0.476 (inactive) and 0.00388 (inactive), respectively. The NADPH fluorescence slope in experiment [5] was -6.9e-05 (inactive).
Regarding `CC(C)CCn1c(N)c(S(=O)(=O)c2cccs2)c2nc3ccccc3nc21`, the cell count in experiment [1] was found to be 652. The inhibition in experiment [1] is 2% (inactive); in experiment [3], -67.7% (inactive); in experiment [7], 8.07% (inactive); in experiment [8], -1.32% (inactive). For the same compound, the inhibition of aggregation in experiment [2] was 0% (inactive). The nuclei count came out at 105% in experiment [2] and 124% in experiment [3]. The fluorescence slope was -0.398 (inactive) in experiment [4] and 0.00628 (inactive) in experiment [6]. Moreover, the NADPH fluorescence slope in experiment [5] is 1.8e-05 (inactive).
As for `Cc1c(C(=O)NCc2ccccn2)oc2ccccc12`, the cell count in experiment [1] came to 328. The inhibition in experiment [1] was -4.1% (inactive); in experiment [3], 44.5% (inactive); in experiment [7] it was -29.5% (inactive); in experiment [8], -79.6% (inactive). Moreover, in experiment [2], the inhibition of aggregation is -3.8% (inactive). Besides, the nuclei count turned out to be 86% in experiment [2] and 49.4% in experiment [3]. Further, the fluorescence slope in experiment [4] was -0.514 (inactive); in experiment [6], 0.00478 (inactive). Further, the NADPH fluorescence slope in experiment [5] is 8.6e-06 (inactive).
In the case of `COc1cc(NC(=O)C2CC(c3cccc(OC)c3OC)=NO2)cc(OC)c1OC` (centres undefined), the cell count in experiment [1] came out at 711. Further, the inhibition in experiment [1] is -12.2% (inactive); in experiment [3], -176% (inactive); in experiment [7] it was 17.4% (inactive); in experiment [8], -1.09% (inactive). Moreover, the inhibition of aggregation in experiment [2] was -18.4% (inactive). The nuclei count in experiment [2] came out at 76.9%; in experiment [3] it was 104%. In addition, the fluorescence slope in experiment [4] is -0.573 (inactive); in experiment [6], 0.0048 (inactive). For the same compound, the NADPH fluorescence slope in experiment [5] is 2.2e-05 (inactive).
Take `CCOC(=O)CSc1nc2cc(C(=O)NCc3ccco3)ccc2c(=O)n1C1CCCCC1`: the cell count in experiment [1] stood at 455. Also, the inhibition in experiment [1] was 4.3% (inactive); in experiment [3], 10% (inactive); in experiment [7] it was 12.1% (inactive); in experiment [8] it was 18.6% (inactive). Moreover, the inhibition of aggregation in experiment [2] was -11.8% (inactive). The results for the nuclei count in experiment [2] and in experiment [3] were 92% and 93.7%, respectively. Also, the fluorescence slope in experiment [4] is -0.397 (inactive); in experiment [6] it was 0.00847 (inactive). Besides, in experiment [5], the NADPH fluorescence slope was -5.9e-05 (inactive).
Regarding `Cn1cccc1-c1cc(C(=O)O)[nH]n1`, the cell count in experiment [1] amounted to 825. Also, the inhibition in experiment [1] was -8.7% (inactive); in experiment [3], -57.9% (inactive); in experiment [7], 15.5% (inactive); in experiment [8], 15.9% (inactive). In experiment [2], the inhibition of aggregation was 7.8% (inactive). For the same compound, the nuclei count amounted to 56.8% in experiment [2] and 139% in experiment [3]. For the same compound, the fluorescence slope is -0.465 (inactive) in experiment [4] and 0.00382 (inactive) in experiment [6]. In addition, the NADPH fluorescence slope in experiment [5] was -0.000188 (inactive).
On to `O=c1cc(CSc2nnc(COc3ccc(Cl)cc3)o2)c2ccccc2[nH]1`, for which the cell count in experiment [1] turned out to be 544. Moreover, the inhibition was -6.2% (inactive) in experiment [1], -46.6% (inactive) in experiment [3], 1.93% (inactive) in experiment [7] and -11.9% (inactive) in experiment [8]. The inhibition of aggregation in experiment [2] was 8% (inactive). The figures for the nuclei count in experiment [2] and in experiment [3] were 98.4% and 153%, respectively. For the same compound, the fluorescence slope in experiment [4] was -0.497 (inactive); in experiment [6] it was 0.00464 (inactive). The NADPH fluorescence slope in experiment [5] is 7.1e-08 (inactive).
`Cc1ccc(N2CC(C(=O)Nc3nnc(C)s3)CC2=O)cc1` (centres undefined): the cell count in experiment [1] came out at 622. Moreover, the inhibition was 0% (inactive) in experiment [1], 21.8% (inactive) in experiment [3], 18.6% (inactive) in experiment [7] and 14.5% (inactive) in experiment [8]. In addition, in experiment [2], the inhibition of aggregation is -10.8% (inactive). Further, the nuclei count in experiment [2] is 95.6%; in experiment [3], 103%. Besides, the fluorescence slope was -0.542 (inactive) in experiment [4] and 0.00498 (inactive) in experiment [6]. Also, the NADPH fluorescence slope in experiment [5] was -3e-05 (inactive).
